ChEMBL document CHEMBL1141317, “Pavietin, a coumarin from Aesculus pavia with antifungal activity” (2007)

What was measured:
Guignardia aesculi [1] = assay: Antifungal activity against Guignardia aesculi assessed as mycelial growth at 15 mg/disk by filter disk method relative to control; format: functional
Procedure, shortened: (§1)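 Compound dissolved in a few drops of absolute EtOH and loaded onto 5 mm paper disks at 0.15, 1.5 or 15 mg per disk. Disks placed on PDA in 12 cm Petri dishes, 30 dishes per treatment per species. Inhibition zones measured in mm after 3 days at 27 °C. EtOH-only disk as control. Growth given as % of control (100%). Student–Neumann–Keuls test, p = 0.05.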

Rhizopus stolonifer [2] = assay: Antifungal activity against Rhizopus stolonifer assessed as mycelial growth at 50 umol/L by […] relative to control; format: functional
Procedure, shortened: (§2)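 Agar-incorporation assay rather than disk. Compound in a few drops of DMSO, ultrafiltered and added to autoclaved, still-molten PDA at 50, 100 or 200 μmol L⁻¹. 1 cm mycelial plugs inoculated, 40 dishes per treatment per species. Grown 3 days at 22 °C in darkness. Mycelial growth expressed as % of DMSO-only controls (100%). Student–Neumann–Keuls test, p = 0.05.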

Guignardia aesculi [3] = assay: Antifungal activity against Guignardia aesculi assessed as mycelial growth at 1.5 mg/disk by filter disk method relative to control; format: functional; procedure, shortened: as §1
Alternaria alternata [4] = assay: Antifungal activity against Alternaria alternata assessed as mycelial growth at 100 umol/L by filter disk method relative to control; format: functional; conditions: in the assay text read “by incorporation into growth medium” for “by filter disk method”; procedure, shortened: as §2
Trichoderma viride [5] = assay: Antifungal activity against Trichoderma viride assessed as mycelial growth at 200 umol/L by filter disk method relative to control; format: functional; conditions: in the assay text read “by incorporation into growth medium” for “by filter disk method”; procedure, shortened: as §2
[6] = Antifungal activity against Polyporus marginatus assessed as mycelial growth at 200 umol/L by filter disk method relative to control; format: functional; conditions: in the assay text read “by incorporation into growth medium” for “by filter disk method”; procedure, shortened: as §2
[7] = Antifungal activity against Fusarium oxysporum dianthi assessed as mycelial growth at 50 umol/L […] relative to control; format: functional; conditions: Fusarium oxysporum f. sp. dianthi; procedure, shortened: as §2
Penicillium expansum [8] = assay: Antifungal activity against Penicillium expansum assessed as mycelial growth at 200 umol/L […] relative to control; format: functional; procedure, shortened: as §2
Fulvia fulva [9] = assay: Antifungal activity against Cladosporium fulvum assessed as mycelial growth at 50 umol/L by filter disk method relative to control; format: functional; conditions: in the assay text read “by incorporation into PDA growth medium” for “by filter disk method”; procedure, shortened: as §2
Fulvia fulva [10] = assay: Antifungal activity against Cladosporium fulvum assessed as mycelial growth at 100 umol/L by filter disk method relative to control; format: functional; conditions: in the assay text read “by incorporation into PDA growth medium” for “by filter disk method”; procedure, shortened: as §2
Fusarium basilici [11] = assay: Antifungal activity against Fusarium basilici assessed as mycelial growth at 0.15 mg/disk by filter disk method relative to control
Globisporangium ultimum [12] = assay: Antifungal activity against Pythium ultimum assessed as mycelial growth at 1.5 mg/disk by filter disk method relative to control; format: functional; procedure, shortened: as §1
Aspergillus niger [13] = assay: Antifungal activity against Aspergillus niger assessed as mycelial growth at 100 umol/L by filter disk method relative to control; format: functional; conditions: in the assay text read “by incorporation into growth medium” for “by filter disk method”; procedure, shortened: as §2
Polyporus [14] = assay: Antifungal activity against Polyporus marginatus assessed as mycelial growth at 100 umol/L by filter disk method relative to control; format: functional; conditions: in the assay text read “by incorporation into growth medium” for “by filter disk method”; procedure, shortened: as §2
[15] = tested on: Fusarium oxysporum f. sp. dianthi; assay: Antifungal activity against Fusarium oxysporum dianthi assessed as mycelial growth at 200 umol/L by […] relative to control; format: functional; procedure, shortened: as §2
Alternaria dianthi [16] = assay: Antifungal activity against Alternaria dianthi assessed as mycelial growth at 50 umol/L by filter disk method relative to control; format: functional; conditions: in the assay text read “by incorporation into growth medium” for “by filter disk method”; procedure, shortened: as §2
Botrytis [17] = assay: Antifungal activity against Botrytis cinerea assessed as mycelial growth at 50 umol/L by filter disk method relative to control; format: functional; conditions: in the assay text read “by incorporation into PDA growth medium” for “by filter disk method”; procedure, shortened: as §2
Aspergillus niger [18] = assay: Antifungal activity against Aspergillus niger assessed as mycelial growth at 50 umol/L by filter disk method relative to control; format: functional; conditions: in the assay text read “by incorporation into growth medium” for “by filter disk method”; procedure, shortened: as §2
Botrytis [19] = assay: Antifungal activity against Botrytis cinerea assessed as mycelial growth at 200 umol/L by filter disk method relative to control; format: functional; conditions: in the assay text read “by incorporation into PDA growth medium” for “by filter disk method”; procedure, shortened: as §2
Aspergillus niger [20] = assay: Antifungal activity against Aspergillus niger assessed as mycelial growth at 200 umol/L by filter disk method relative to control; format: functional; conditions: in the assay text read “by incorporation into growth medium” for “by filter disk method”; procedure, shortened: as §2
Alternaria dianthi [21] = assay: Antifungal activity against Alternaria dianthi assessed as mycelial growth at 100 umol/L by filter disk method relative to control; format: functional; conditions: in the assay text read “by incorporation into growth medium” for “by filter disk method”; procedure, shortened: as §2
Trichoderma viride [22] = assay: Antifungal activity against Trichoderma viride assessed as mycelial growth at 50 umol/L by filter disk method relative to control; format: functional; conditions: in the assay text read “by incorporation into growth medium” for “by filter disk method”; procedure, shortened: as §2
Fusarium basilici [23] = assay: Antifungal activity against Fusarium basilici assessed as mycelial growth at 15 mg/disk by filter disk method relative to control
Guignardia aesculi [24] = assay: Antifungal activity against Guignardia aesculi assessed as mycelial growth at 50 umol/L by […] relative to control; format: functional; procedure, shortened: as §2
Penicillium expansum [25] = assay: Antifungal activity against Penicillium expansum assessed as mycelial growth at 50 umol/L […] relative to control; format: functional; procedure, shortened: as §2
Alternaria alternata [26] = assay: Antifungal activity against Alternaria alternata assessed as mycelial growth at 200 umol/L by filter disk method relative to control; format: functional; conditions: in the assay text read “by incorporation into growth medium” for “by filter disk method”; procedure, shortened: as §2
Fusarium basilici [27] = assay: Antifungal activity against Fusarium basilici assessed as mycelial growth at 1.5 mg/disk by filter disk method relative to control
Globisporangium ultimum [28] = assay: Antifungal activity against Pythium ultimum assessed as mycelial growth at 0.15 mg/disk by filter disk method relative to control; format: functional; procedure, shortened: as §1
Guignardia aesculi [29] = assay: Antifungal activity against Guignardia aesculi assessed as mycelial growth at 100 umol/L by filter disk method relative to control; format: functional; conditions: in the assay text read “by incorporation into the growth medium” for “by filter disk method”; procedure, shortened: as §2
Alternaria alternata [30] = assay: Antifungal activity against Alternaria alternata assessed as mycelial growth at 50 umol/L by filter disk method relative to control; format: functional; conditions: in the assay text read “by incorporation into growth medium” for “by filter disk method”; procedure, shortened: as §2
Guignardia aesculi [31] = assay: Antifungal activity against Guignardia aesculi assessed as mycelial growth at 0.15 mg/disk by filter disk method relative to control; format: functional; procedure, shortened: as §1
Botrytis [32] = assay: Antifungal activity against Botrytis cinerea assessed as mycelial growth at 100 umol/L by filter disk method relative to control; format: functional; conditions: in the assay text read “by incorporation into PDA growth medium” for “by filter disk method”; procedure, shortened: as §2
Globisporangium ultimum [33] = assay: Antifungal activity against Pythium ultimum assessed as mycelial growth at 15 mg/disk by filter disk method relative to control; format: functional; procedure, shortened: as §1
Trichoderma viride [34] = assay: Antifungal activity against Trichoderma viride assessed as mycelial growth at 100 umol/L by filter disk method relative to control; format: functional; conditions: in the assay text read “by incorporation into growth medium” for “by filter disk method”; procedure, shortened: as §2
[35] = Antifungal activity against Rhizopus stolonifer assessed as mycelial growth at 100 umol/L […] relative to control; format: functional; procedure, shortened: as §2
Polyporus [36] = assay: Antifungal activity against Polyporus marginatus assessed as mycelial growth at 50 umol/L by filter disk method relative to control; format: functional; conditions: in the assay text read “by incorporation into growth medium” for “by filter disk method”; procedure, shortened: as §2
Rhizopus stolonifer [37] = assay: Antifungal activity against Rhizopus stolonifer assessed as mycelial growth at 200 umol/L […] relative to control; format: functional; procedure, shortened: as §2
Guignardia aesculi [38] = assay: Antifungal activity against Guignardia aesculi assessed as mycelial growth at 200 umol/L by filter disk method relative to control; format: functional; conditions: in the assay text read “by incorporation into growth medium” for “by filter disk method”; procedure, shortened: as §2
Penicillium expansum [39] = assay: Antifungal activity against Penicillium expansum assessed as mycelial growth at 100 umol/L […] relative to control; format: functional; procedure, shortened: as §2
Fulvia fulva [40] = assay: Antifungal activity against Cladosporium fulvum assessed as mycelial growth at 200 umol/L […] relative to control; format: functional; procedure, shortened: as §2
Alternaria dianthi [41] = assay: Antifungal activity against Alternaria dianthi assessed as mycelial growth at 200 umol/L by filter disk method relative to control; format: functional; conditions: in the assay text read “by incorporation into growth medium” for “by filter disk method”; procedure, shortened: as §2
[42] = tested on: Fusarium oxysporum f. sp. dianthi; assay: Antifungal activity against Fusarium oxysporum dianthi assessed as mycelial growth at 100 umol/L by […] relative to control; format: functional; procedure, shortened: as §2

With `CC[C@@H](CO)COc1cc2c(C)cc(=O)oc2cc1O` [PAVIETIN] the Activity (Guignardia aesculi [1]) was 33.8%, the Activity (Rhizopus stolonifer [2]) was 82% and the Activity (Guignardia aesculi [3]) was 64%. For the same compound, the Activity (Alternaria alternata [4]) was 80.2%, the Activity (Trichoderma viride [5]) was 61.5% and the Activity [6] was 76.1%. It also gave an Activity [7] of 91.8%, an Activity (Penicillium expansum [8]) of 29.9% and an Activity (Fulvia fulva [9]) of 88.6%. The Activity (Fulvia fulva [10]) was 78.3%, the Activity (Fusarium basilici [11]) was 87.8% and the Activity (Globisporangium ultimum [12]) was 81.6%. For the same compound, the Activity (Aspergillus niger [13]) was 68.6%, the Activity (Polyporus [14]) was 86.2% and the Activity [15] was 66.9%. The Activity (Alternaria dianthi [16]) was 89.5%, the Activity (Botrytis [17]) was 78.8% and the Activity (Aspergillus niger [18]) was 73.2%. The Activity (Botrytis [19]) was 51.4%, the Activity (Aspergillus niger [20]) was 50% and the Activity (Alternaria dianthi [21]) was 77%. It also gave an Activity (Trichoderma viride [22]) of 78.8%, an Activity (Fusarium basilici [23]) of 59% and an Activity (Guignardia aesculi [24]) of 84.6%. It also gave an Activity (Penicillium expansum [25]) of 68.8%, an Activity (Alternaria alternata [26]) of 58.5% and an Activity (Fusarium basilici [27]) of 76.4%. For the same compound, the Activity (Globisporangium ultimum [28]) was 88.4%, the Activity (Guignardia aesculi [29]) was 46.5% and the Activity (Alternaria alternata [30]) was 86.8%. The Activity (Guignardia aesculi [31]) was 85.3%, the Activity (Botrytis [32]) was 64.6% and the Activity (Globisporangium ultimum [33]) was 78%. The Activity (Trichoderma viride [34]) was 70.4%, the Activity [35] was 71.3% and the Activity (Polyporus [36]) was 93.6%. It also gave an Activity (Rhizopus stolonifer [37]) of 68.1%, an Activity (Guignardia aesculi [38]) of 20.7% and an Activity (Penicillium expansum [39]) of 48.4%. It also gave an Activity (Fulvia fulva [40]) of 60.8%, an Activity (Alternaria dianthi [41]) of 64.9% and an Activity [42] of 83.3%.
